Published values pooled from the literature.
USP51: Ubiquitin carboxyl-terminal hydrolase 51 (USP51, Homo sapiens, UniProt Q70EK9)
CA12: Carbonic anhydrase 12 (CA12, Homo sapiens, UniProt O43570)
SLC6A3: Sodium-dependent dopamine transporter (SLC6A3, Homo sapiens, UniProt Q01959)
DRD3: D(3) dopamine receptor (DRD3, Homo sapiens, UniProt P35462)

Structure (SMILES)	target	test	system	conditions	inhibition
O=c1c(O)c(-c2ccc(O)c(O)c2)oc2cc(O)ccc12	USP51	enzyme activity, inhibitor		5 µM	17%
CN(C)C1CCN(CC#Cc2nn(C3CCCC3)c3nc(NCc4ccccc4)ncc23)C1 (stereo not drawn)	Calcium/calmodulin-dependent protein kinase type IV (CAMK4, Homo sapiens, UniProt Q16566)	enzyme activity, inhibitor, FRET		10 µM	23%
COc1cc(NC(C)=O)c(Cl)cc1C(=O)Nc1nccs1	Peroxisome proliferator-activated receptor gamma (PPARG, Homo sapiens, UniProt P37231)	cell-free assay		10 µM	31.6%
CCOC(=O)C1CSc2[nH]c(=O)sc2C1c1cn(-c2ccccc2)nc1-c1ccc(Br)cc1 (stereo not drawn)	CA12	enzyme activity, inhibitor, absorbance		1 µM	55.8%
Clc1ccc(C(c2ccc(Cl)cc2)c2nnnn2CCCCN2CCC(Cc3ccc(Cl)c(Cl)c3)CC2)cc1	SLC6A3	transporter uptake, inhibitor	HEK293	1 µM	62.6%
COc1ccc(CCN2C(=O)CC(N3CCN(c4ccc(Cl)cc4)CC3)C2=O)cc1OC (stereo not drawn)	DRD3	enzyme activity, inhibitor		10 µM	-14.6%
CNC(=O)c1cc(Oc2ccc(NC(=O)Nc3ccc(Cl)c(C(F)(F)F)c3)cc2)ccn1	Tyrosine-protein kinase Lyn (Lyn, Mus musculus, UniProt P25911)	enzyme activity, inhibitor		10 µM	95%
COc1ccc(S(N)(=O)=O)cc1C(=O)NCCCN1CCN(c2ccccc2C)CC1	DRD3	enzyme activity, inhibitor		10 µM	22.8%
Clc1ccc(C(c2ccc(Cl)cc2)c2nnnn2CCCCN2CCN(CCCc3ccccc3)CC2)cc1	SLC6A3	transporter uptake, inhibitor	HEK293	1 µM	72.7%
N#CC1CSc2[nH]c(=O)sc2C1c1cn(-c2ccccc2)nc1-c1ccc(Br)cc1 (stereo not drawn)	CA12	enzyme activity, inhibitor, absorbance		10 nM	28.1%
OC(CNCc1cccc(Oc2nnnn2-c2ccccc2)c1)c1ccccc1 (stereo not drawn)	DRD3	enzyme activity, inhibitor		10 µM	29.3%
Cc1cc(O)c2c(=O)c3c(O)cc(O)c4c5c(O)cc(O)c6c(=O)c7c(O)cc(C)c8c1c2c(c34)c(c78)c65	USP51	enzyme activity, inhibitor		5 µM	53%
CCOC(=O)C1CSc2[nH]c(=O)sc2C1c1cn(-c2ccccc2)nc1-c1ccccc1 (stereo not drawn)	CA12	enzyme activity, inhibitor, absorbance		0.1 µM	27.5%
N[C@@H](Cc1ccccc1)C(=O)O	USP51	enzyme activity, inhibitor		5 µM	0%
CC(=O)Nc1ccc(N2CC(O)=C(c3nc4ccccc4[nH]3)C2=N)cc1	DRD3	enzyme activity, inhibitor		10 µM	-23.2%
C[C@H](CCC(=O)NCC(=O)O)[C@H]1CC[C@H]2[C@@H]3[C@H](O)C[C@@H]4C[C@H](O)CC[C@]4(C)[C@H]3C[C@H](O)[C@]12C	USP51	enzyme activity, inhibitor		5 µM	0%
Clc1ccc(C(c2ccc(Cl)cc2)c2nnnn2CCCN2CCC(CCCc3ccccc3)CC2)cc1	SLC6A3	transporter uptake, inhibitor	HEK293	1 µM	19.8%
NC(=O)NC1NC(=O)NC1=O (stereo not drawn)	USP51	enzyme activity, inhibitor		5 µM	13%
Cc1ccc(-c2nn(-c3ccccc3)cc2C2c3sc(=O)[nH]c3SC3C(=O)N(c4ccccc4)C(=O)C32)cc1 (stereo not drawn)	CA12	enzyme activity, inhibitor, absorbance		10 nM	13.8%
Cc1ccccc1N1CCN(CC(O)COc2ccc(C(=O)c3ccccc3)cc2)CC1 (stereo not drawn)	DRD3	enzyme activity, inhibitor		10 µM	53.1%
O=Cc1ccc(O[C@@H]2O[C@H](CO)[C@@H](O)[C@@H](O)[C@H]2O)cc1	USP51	enzyme activity, inhibitor		5 µM	28%
